# According to paper PMC4242840 (The Journal of Cell Biology, 2014):
# “Also recorded” adds a separate entry of the source.
# T1: HIS6-TEV-Rsa4 full-length (S. cerevisiae, UniProt P25382 1-515)
# T1 sequence: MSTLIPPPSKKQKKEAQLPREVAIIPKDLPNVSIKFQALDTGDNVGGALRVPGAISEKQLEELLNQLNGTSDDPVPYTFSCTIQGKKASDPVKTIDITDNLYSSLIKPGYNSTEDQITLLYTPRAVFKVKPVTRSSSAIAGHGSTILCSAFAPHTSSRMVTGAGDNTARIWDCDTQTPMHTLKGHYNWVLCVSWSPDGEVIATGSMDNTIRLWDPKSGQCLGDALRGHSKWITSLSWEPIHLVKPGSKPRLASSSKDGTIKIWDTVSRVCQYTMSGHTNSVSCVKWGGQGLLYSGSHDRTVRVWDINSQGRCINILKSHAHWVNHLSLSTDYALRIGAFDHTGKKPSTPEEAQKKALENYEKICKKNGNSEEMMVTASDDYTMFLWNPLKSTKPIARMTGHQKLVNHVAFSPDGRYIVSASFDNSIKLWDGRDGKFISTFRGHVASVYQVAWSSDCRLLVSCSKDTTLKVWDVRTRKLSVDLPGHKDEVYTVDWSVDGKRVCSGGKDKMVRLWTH
# T2: HIS6-Rsa4 WD40 domain (S. cerevisiae, UniProt P25382 112-515)
# T2 sequence: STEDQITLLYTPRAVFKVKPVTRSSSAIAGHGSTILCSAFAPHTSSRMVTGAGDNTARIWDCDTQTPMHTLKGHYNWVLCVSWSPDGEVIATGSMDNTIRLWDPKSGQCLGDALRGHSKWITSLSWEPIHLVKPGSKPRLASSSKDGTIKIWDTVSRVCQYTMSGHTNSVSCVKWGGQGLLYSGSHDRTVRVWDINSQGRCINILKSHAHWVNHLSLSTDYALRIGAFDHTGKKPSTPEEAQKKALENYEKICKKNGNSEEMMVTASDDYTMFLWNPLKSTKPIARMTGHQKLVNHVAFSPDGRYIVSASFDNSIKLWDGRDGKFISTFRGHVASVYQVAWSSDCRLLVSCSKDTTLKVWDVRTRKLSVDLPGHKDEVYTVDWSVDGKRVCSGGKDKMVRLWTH
# T3: Rsa4 β-propeller (Rsa4Δ136) (S. cerevisiae, UniProt P25382 137-515)
# T3 sequence: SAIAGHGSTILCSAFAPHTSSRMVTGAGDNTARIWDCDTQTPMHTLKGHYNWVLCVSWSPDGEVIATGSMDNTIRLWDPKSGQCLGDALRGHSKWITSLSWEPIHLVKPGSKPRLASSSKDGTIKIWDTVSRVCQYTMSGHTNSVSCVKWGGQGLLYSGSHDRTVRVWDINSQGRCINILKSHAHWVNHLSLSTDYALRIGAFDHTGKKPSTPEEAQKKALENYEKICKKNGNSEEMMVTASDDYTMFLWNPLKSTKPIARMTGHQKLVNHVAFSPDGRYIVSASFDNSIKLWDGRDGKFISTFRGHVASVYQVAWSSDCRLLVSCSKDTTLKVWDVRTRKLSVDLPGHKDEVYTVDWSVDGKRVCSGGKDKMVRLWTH
# Key:
# [1] = biological target: T1, HIS6-TEV-Rsa4 full-length; experiment: pull-down
# [2] = biological target: T2, HIS6-Rsa4 WD40 domain; experiment: pull-down
# [3] = biological target: T3, Rsa4 β-propeller (Rsa4Δ136); experiment: ITC
# [4] = test system: 60S subunit formation and nuclear export; experiment: 60S biogenesis/export upon overexpression; assay type: cell-based, Saccharomyces cerevisiae; details: galactose-containing medium, 6 h (nsa2) or 8 h (rsa4)
# Method in brief: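 Wild-type yeast carried plasmids for the 60S reporter Rpl25-EGFP and mRFP-Nop1, plus 2μ GAL-driven NSA2 alleles. Cells were shifted to galactose medium for 6 h (Nsa2), washed in water and imaged at room temperature (100× oil objective, EGFP/Cy3 filters). For profiles, cells were treated with cycloheximide for 15 min, lysed with glass beads and run on 10–50% sucrose gradients (16 h, 27,000 rpm), recorded at 254 nm.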
# [5] = test system: Nsa2 shuffle strain (nsa2Δ); experiment: complementation of nsa2Δ; assay type: cell-based, Saccharomyces cerevisiae; details: SDC+FOA, 30°C, 2 or 3 d
# [6] = test system: 60S subunit production / pre-60S composition; experiment: pulse-chase labeling with affinity purification of Rpl25; assay type: cell-based, Saccharomyces cerevisiae
# Method in brief: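 Strain DS1-2b carried an amber-suppressor tRNA/synthetase plasmid and a GAL plasmid co-expressing 2×HA-TAG-Rpl25-FTpA with wild-type or Y90A Nsa2. After 60 min galactose induction, O-methyl-tyrosine was added as a 7 min pulse, followed by a 20 min chase with tetracycline and glucose. Rpl25 was TAP-purified, run on SDS-PAGE with Coomassie staining, and bands were identified by mass spectrometry.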
# [7] = test system: wild-type yeast growth; experiment: dominant-negative phenotype upon GAL overexpression in wild-type yeast; assay type: cell-based, Saccharomyces cerevisiae; details: GAL promoter, galactose medium, 30°C, 2 or 3 d
# [8] = test system: pre-60S particles; experiment: association with pre-60S particles; assay type: cell-based, Saccharomyces cerevisiae
# Method in brief: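 Wild-type yeast expressed plasmid-borne NSA2-FTpA or nsa2 Y90A-FTpA. Cells were treated with cycloheximide for 15 min and lysed with glass beads. Whole-cell lysates were fractionated on 10–50% sucrose gradients (16 h, 27,000 rpm, 0.4 ml fractions), and fractions were probed by Western blot with anti-ProtA to detect tagged Nsa2.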
# [9] = test system: pre-60S particles; experiment: affinity purification of Rpl5-FTpA constructs; assay type: cell-based, Saccharomyces cerevisiae; details: Flag-TEV-ProtA bait
# Method in brief: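 Rpl5 variants tagged with Flag-TEV-ProtA were purified from a 2-liter yeast culture pellet. Steps: IgG-Sepharose 90 min, TEV elution 120 min, FLAG beads 45 min, FLAG-peptide elution. Eluates were run alongside pre-60S particles purified via Nsa2-FTpA and FTpA-Rsa4, then analysed by SDS-PAGE and Western blot.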
# [10] = test system: 25S rRNA helices H89, H90, H42; experiment: UV cross-linking and analysis of cDNA; assay type: binding, Saccharomyces cerevisiae; details: in vivo UV cross-linking, % of hits
# Method in brief: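 Yeast culture was UV-irradiated to cross-link protein to RNA, then lysed with zirconia beads. Nsa2-His-TEV-ProtA was bound to IgG-Sepharose and eluted with TEV. The eluate was RNase-treated and denatured, and Nsa2 was repurified on Ni-NTA under denaturing conditions. Cross-linked RNA was ligated to 3′ and 5′ DNA linkers and sequenced; hits were mapped to rRNA helices.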
molecule,measurement,setting,value
MBP-Nsa2 (natural protein) MPQNDYIERHIKQHGKRLDHEERKRKREARESHKISERAQKLTGWKGKQFAKKRYAEKVSMRKKIKAHEQSKVKGSSKPLDTDGDALPTYLLDREQNNTAKAISSSIKQKRLEKADKFSVPLPKVRGISEEEMFKVIKTGKSRSKSWKRMITKHTFVGEGFTRRPVKMERIIRPSALRQKKANVTHPELGVTVFLPILAVKKNPQSPMYTQLGVLTKGTIIEVNVSELGMVTAGGKVVWGKYAQVTNEPDRDGCVNAVLLV,binding result,[1],binds
GDALPTYLLDREQ (domain or fragment) [MBP-Nsa2 84–96 aa],binding result,[2],binds
"DALPTYLLDRE [Nsa2 peptide (85–95 aa, DALPTYLLDRE)]",binding result,[3],binds
MBP-Nsa2 Y90F (natural protein) MPQNDYIERHIKQHGKRLDHEERKRKREARESHKISERAQKLTGWKGKQFAKKRYAEKVSMRKKIKAHEQSKVKGSSKPLDTDGDALPTFLLDREQNNTAKAISSSIKQKRLEKADKFSVPLPKVRGISEEEMFKVIKTGKSRSKSWKRMITKHTFVGEGFTRRPVKMERIIRPSALRQKKANVTHPELGVTVFLPILAVKKNPQSPMYTQLGVLTKGTIIEVNVSELGMVTAGGKVVWGKYAQVTNEPDRDGCVNAVLLV,binding result,[1],binds
"nsa2 Y90A: Nsa2 with tyrosine 90 mutated to alanine (protein, left off: MBP, N-terminal, kept) MPQNDYIERHIKQHGKRLDHEERKRKREARESHKISERAQKLTGWKGKQFAKKRYAEKVSMRKKIKAHEQSKVKGSSKPLDTDGDALPTALLDREQNNTAKAISSSIKQKRLEKADKFSVPLPKVRGISEEEMFKVIKTGKSRSKSWKRMITKHTFVGEGFTRRPVKMERIIRPSALRQKKANVTHPELGVTVFLPILAVKKNPQSPMYTQLGVLTKGTIIEVNVSELGMVTAGGKVVWGKYAQVTNEPDRDGCVNAVLLV",effect of overexpression on 60S biogenesis / export,[4],defect in 60S subunit export
same,effect of overexpression on 60S biogenesis / export,[4]; listed as Nsa2 Y90A,specific block in nuclear export and formation of 60S subunits
same,growth / viability (complementation),[5],nonviable
same,60S production in pulse-chase,"[6]; 60-min galactose induction, 7 min Ome-Tyr pulse, 20 min chase",arrests 60S biogenesis
same,enrichment of methyl-transferases Spb1 and Nop2,"[6]; arrested preribosomal intermediate, HA-Rpl25-Flag-ProtA purification",strongly enriched
same,dominant-negative phenotype upon overexpression,[7],dominant lethal
same,dominant-negative phenotype upon overexpression,[7]; listed as Nsa2 Y90A,strong dominant-lethal phenotype
same,association with pre-60S particles,"[8]; 10–50% sucrose gradient, anti-ProtA Western blot",still associated with pre-60S particles; also recorded: efficiently assembled into preribosomes
same,replacement of endogenous Nsa2 in preribosomes,[8]; upon overexpression,replacement of endogenous Nsa2 within the preribosomes
"nsa2 Y90F: Nsa2 with tyrosine 90 mutated to phenylalanine (protein, left off: MBP, N-terminal, kept) MPQNDYIERHIKQHGKRLDHEERKRKREARESHKISERAQKLTGWKGKQFAKKRYAEKVSMRKKIKAHEQSKVKGSSKPLDTDGDALPTFLLDREQNNTAKAISSSIKQKRLEKADKFSVPLPKVRGISEEEMFKVIKTGKSRSKSWKRMITKHTFVGEGFTRRPVKMERIIRPSALRQKKANVTHPELGVTVFLPILAVKKNPQSPMYTQLGVLTKGTIIEVNVSELGMVTAGGKVVWGKYAQVTNEPDRDGCVNAVLLV",growth / viability (complementation),[5],normal growth
"wild-type Rpl5: ribosomal protein Rpl5 (uL18), wild type (protein) MAFQKDAKSSAYSSRFQTPFRRRREGKTDYYQRKRLVTQHKAKYNTPKYRLVVRFTNKDIICQIISSTITGDVVLAAAYSHELPRYGITHGLTNWAAAYATGLLIARRTLQKLGLDETYKGVEEVEGEYELTEAVEDGPRPFKVFLDIGLQRTTTGARVFGALKGASDGGLYVPHSENRFPGWDFETEEIDPELLRSYIFGGHVSQYMEELADDDEERFSELFKGYLADDIDADSLEDIYTSAHEAIRADPAFKPTEKKFTKEQYAAESKKYRQTKLSKEERAARVAAKIAALAGQQ",co-purified particles / Syo1,[9],"only recovered mature 60S subunits, plus Syo1"
"Nsa2-His6-TEV-ProtA: Nsa2 tagged with His6-TEV-ProtA used for CRAC (protein, UniProt P40078 1-261, looked up, His6-TEV-ProtA tag) Ribosome biogenesis protein …: MPQNDYIERHIKQHGKRLDHEERKRKREARESHKISERAQKLTGWKGKQFAKKRYAEKVSMRKKIKAHEQSKVKGSSKPLDTDGDALPTYLLDREQNNTAKAISSSIKQKRLEKADKFSVPLPKVRGISEEEMFKVIKTGKSRSKSWKRMITKHTFVGEGFTRRPVKMERIIRPSALRQKKANVTHPELGVTVFLPILAVKKNPQSPMYTQLGVLTKGTIIEVNVSELGMVTAGGKVVWGKYAQVTNEPDRDGCVNAVLLV",CRAC hits on H42,[10]; rRNA helix H42,15%
same,CRAC hits on H89,[10]; rRNA helix H89,60%
same,CRAC hits on H90,[10]; rRNA helix H90,25%
